Assay results from ChEMBL document CHEMBL1153921, “Design, synthesis, and biological evaluation of novel 1-(1H-1,2,4-triazole-1-yl)-2-(2,4-difluorophenyl)-3-substituted benzylamino-2-propanols” (2009).
≈ marks a conversion by molar mass, not a printed value.

Columns and labels:
Assay type in all cases: functional
Pichia kudriavzevii = test: Antimicrobial activity against Candida krusei by micro-broth dilution method
Method in brief: (§1)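 Clinical isolates. Tested by broth microdilution in 96-well plates following NCCLS M27-A2. MIC80, the minimum concentration inhibiting growth by 80%, was recorded. Marketed reference antifungals were included as positive controls.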

Candida albicans = test: Antimicrobial activity against Candida albicans by micro-broth dilution method
Method in brief: (§2)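 ATCC standard strains. Broth microdilution in 96-well plates following NCCLS M27-A2 (reference broth dilution method for yeasts). Endpoint is MIC80, the lowest concentration giving 80% growth inhibition. Marketed reference antifungals ran alongside as positive controls.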

Cryptococcus neoformans = test: Antimicrobial activity against Cryptococcus neoformans by micro-broth dilution method; method in brief: as §2
Candida parapsilosis = test: Antimicrobial activity against Candida parapsilosis by micro-broth dilution method; details: Lodderomyces parapsilosis; method in brief: as §1
Candida tropicalis = test: Antimicrobial activity against Candida tropicalis by micro-broth dilution method; method in brief: as §1
Trichophyton rubrum = test: Antimicrobial activity against Trichophyton rubrum by micro-broth dilution method; method in brief: as §1
Nannizzia gypsea = test: Antimicrobial activity against Microsporum gypseum by micro-broth dilution method; method in brief: as §1
Aspergillus fumigatus = test: Antimicrobial activity against Aspergillus fumigatus by micro-broth dilution method; method in brief: as §1

MIC80 (Pichia kudriavzevii) [µg/mL]	MIC80 (Candida albicans) [µg/mL]	MIC80 (Cryptococcus neoformans) [µg/mL]	MIC80 (Candida parapsilosis) [µg/mL]	MIC80 (Candida tropicalis) [µg/mL]	MIC80 (Trichophyton rubrum) [µg/mL]	MIC80 (Nannizzia gypsea) [µg/mL]	MIC80 (Aspergillus fumigatus) [µg/mL]	SMILES
1 (≈ 2.41 µM)	0.0625 (≈ 0.151 µM)	1 (≈ 2.41 µM)	1 (≈ 2.41 µM)	1 (≈ 2.41 µM)	1 (≈ 2.41 µM)	0.25 (≈ 0.603 µM)	> 64	CCc1ccc(CN(CC(O)(Cn2cncn2)c2ccc(F)cc2F)C(C)C)cc1 (centres undefined)
0.25 (≈ 0.537 µM)	0.0039 (≈ 0.00838 µM)	0.25 (≈ 0.537 µM)	0.0625 (≈ 0.134 µM)	0.0625 (≈ 0.134 µM)	0.0625 (≈ 0.134 µM)	0.0156 (≈ 0.0335 µM)	4 (≈ 8.6 µM)	CC(C)N(Cc1ccc(Br)cc1)CC(O)(Cn1cncn1)c1ccc(F)cc1F (centres undefined)
0.0625 (≈ 0.148 µM)	0.0625 (≈ 0.148 µM)	0.25 (≈ 0.594 µM)	0.0625 (≈ 0.148 µM)	0.25 (≈ 0.594 µM)	0.25 (≈ 0.594 µM)	0.0625 (≈ 0.148 µM)	1 (≈ 2.38 µM)	CC(C)N(Cc1ccc(Cl)cc1)CC(O)(Cn1cncn1)c1ccc(F)cc1F (centres undefined)
0.25 (≈ 0.537 µM)	0.25 (≈ 0.537 µM)	0.25 (≈ 0.537 µM)	0.0625 (≈ 0.134 µM)	0.0625 (≈ 0.134 µM)	0.0625 (≈ 0.134 µM)	0.0156 (≈ 0.0335 µM)	> 64	CC(C)N(Cc1ccccc1Br)CC(O)(Cn1cncn1)c1ccc(F)cc1F (centres undefined)
0.25 (≈ 0.647 µM)	0.0156 (≈ 0.0404 µM)	0.25 (≈ 0.647 µM)	0.0625 (≈ 0.162 µM)	0.25 (≈ 0.647 µM)	0.0625 (≈ 0.162 µM)	0.0156 (≈ 0.0404 µM)	64 (≈ 166 µM)	CC(C)N(Cc1ccccc1)CC(O)(Cn1cncn1)c1ccc(F)cc1F (centres undefined)
0.0625 (≈ 0.155 µM)	0.0625 (≈ 0.155 µM)	0.0625 (≈ 0.155 µM)	0.0625 (≈ 0.155 µM)	0.0625 (≈ 0.155 µM)	0.25 (≈ 0.618 µM)	0.0625 (≈ 0.155 µM)	64 (≈ 158 µM)	CC(C)N(Cc1cccc(F)c1)CC(O)(Cn1cncn1)c1ccc(F)cc1F (centres undefined)
1 (≈ 2.2 µM)	0.25 (≈ 0.549 µM)	16 (≈ 35.1 µM)	1 (≈ 2.2 µM)	1 (≈ 2.2 µM)	0.25 (≈ 0.549 µM)	1 (≈ 2.2 µM)	> 64	CC(C)N(Cc1ccc(Cl)cc1Cl)CC(O)(Cn1cncn1)c1ccc(F)cc1F (centres undefined)

The next lines start with the compound.

SMILES	MIC80 (Pichia kudriavzevii) [µg/mL]	MIC80 (Candida albicans) [µg/mL]	MIC80 (Cryptococcus neoformans) [µg/mL]	MIC80 (Candida parapsilosis) [µg/mL]	MIC80 (Candida tropicalis) [µg/mL]	MIC80 (Trichophyton rubrum) [µg/mL]	MIC80 (Nannizzia gypsea) [µg/mL]	MIC80 (Aspergillus fumigatus) [µg/mL]
CN(C/C=C/C#CC(C)(C)C)Cc1cccc2ccccc12 [TERBINAFINE]	16 (≈ 54.9 µM)	4 (≈ 13.7 µM)	1 (≈ 3.43 µM)	0.25 (≈ 0.858 µM)	0.0625 (≈ 0.214 µM)	0.0625 (≈ 0.214 µM)	4 (≈ 13.7 µM)	0.0625 (≈ 0.214 µM)
CCCN(Cc1ccc(Br)cc1)CC(O)(Cn1cncn1)c1ccc(F)cc1F (centres undefined)	0.25 (≈ 0.537 µM)	0.0625 (≈ 0.134 µM)	0.25 (≈ 0.537 µM)	0.0156 (≈ 0.0335 µM)	0.0625 (≈ 0.134 µM)	0.25 (≈ 0.537 µM)	0.0625 (≈ 0.134 µM)	> 64
CCCN(Cc1ccc(CC)cc1)CC(O)(Cn1cncn1)c1ccc(F)cc1F (centres undefined)	1 (≈ 2.41 µM)	0.0156 (≈ 0.0376 µM)	1 (≈ 2.41 µM)	0.25 (≈ 0.603 µM)	0.25 (≈ 0.603 µM)	1 (≈ 2.41 µM)	0.25 (≈ 0.603 µM)	> 64
CCCCN(Cc1ccc(Br)cc1)CC(O)(Cn1cncn1)c1ccc(F)cc1F (centres undefined)	1 (≈ 2.09 µM)	4 (≈ 8.34 µM)	0.25 (≈ 0.522 µM)	0.25 (≈ 0.522 µM)	1 (≈ 2.09 µM)	0.25 (≈ 0.522 µM)	1 (≈ 2.09 µM)	> 64
CCCCN(Cc1ccccc1F)CC(O)(Cn1cncn1)c1ccc(F)cc1F (centres undefined)	0.25 (≈ 0.597 µM)	0.0625 (≈ 0.149 µM)	0.25 (≈ 0.597 µM)	0.25 (≈ 0.597 µM)	0.25 (≈ 0.597 µM)	1 (≈ 2.39 µM)	0.25 (≈ 0.597 µM)	16 (≈ 38.2 µM)
CCCCN(Cc1ccccc1Br)CC(O)(Cn1cncn1)c1ccc(F)cc1F (centres undefined)	1 (≈ 2.09 µM)	1 (≈ 2.09 µM)	0.25 (≈ 0.522 µM)	0.25 (≈ 0.522 µM)	0.25 (≈ 0.522 µM)	1 (≈ 2.09 µM)	0.25 (≈ 0.522 µM)	> 64
CCCN(Cc1ccccc1)CC(O)(Cn1cncn1)c1ccc(F)cc1F (centres undefined)	0.0625 (≈ 0.162 µM)	0.0156 (≈ 0.0404 µM)	0.0625 (≈ 0.162 µM)	0.0625 (≈ 0.162 µM)	0.0625 (≈ 0.162 µM)	0.0625 (≈ 0.162 µM)	0.0156 (≈ 0.0404 µM)	> 64
CC(=O)N1CCN(c2ccc(OCC3COC(Cn4ccnc4)(c4ccc(Cl)cc4Cl)O3)cc2)CC1 (centres undefined) [KETOCONAZOLE]	0.25 (≈ 0.47 µM)	0.0156 (≈ 0.0294 µM)	0.0625 (≈ 0.118 µM)	0.0625 (≈ 0.118 µM)	0.0625 (≈ 0.118 µM)	0.0625 (≈ 0.118 µM)	0.0156 (≈ 0.0294 µM)	1 (≈ 1.88 µM)
CCCCN(Cc1ccc(Cl)cc1)CC(O)(Cn1cncn1)c1ccc(F)cc1F (centres undefined)	1 (≈ 2.3 µM)	1 (≈ 2.3 µM)	1 (≈ 2.3 µM)	1 (≈ 2.3 µM)	1 (≈ 2.3 µM)	1 (≈ 2.3 µM)	1 (≈ 2.3 µM)	> 64
CC(C)N(Cc1ccc([N+](=O)[O-])cc1)CC(O)(Cn1cncn1)c1ccc(F)cc1F (centres undefined)	0.0625 (≈ 0.145 µM)	0.0156 (≈ 0.0362 µM)	0.25 (≈ 0.579 µM)	0.0625 (≈ 0.145 µM)	0.25 (≈ 0.579 µM)	0.25 (≈ 0.579 µM)	0.0156 (≈ 0.0362 µM)	64 (≈ 148 µM)
CCCN(Cc1ccccc1F)CC(O)(Cn1cncn1)c1ccc(F)cc1F (centres undefined)	0.0625 (≈ 0.155 µM)	0.0156 (≈ 0.0386 µM)	0.25 (≈ 0.618 µM)	0.0625 (≈ 0.155 µM)	0.0625 (≈ 0.155 µM)	1 (≈ 2.47 µM)	0.0156 (≈ 0.0386 µM)	> 64
